Test results: ChEMBL document CHEMBL1649256, “Comparison of assessment of oxygen consumption, Etest, and CLSI M38-A2 broth microdilution methods for evaluation of the susceptibility of Aspergillus fumigatus to posaconazole” (2009)
≈ marks a conversion by molar mass, not a printed value.

Legend:
Assay type in all cases: functional
[1] = tested on: Aspergillus fumigatus; assay: Antimicrobial activity against Aspergillus fumigatus isolate 29 by CLSI M38-A2 broth microdilution method
Method in brief: (§1)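 Reference broth microdilution per CLSI M38-A2. MIC read as absence of visible growth at 48 h. C. parapsilosis ATCC 22019 and C. krusei ATCC 6258 QC strains run in each test session.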

[2] = tested on: Aspergillus fumigatus; assay: Antimicrobial activity against Aspergillus fumigatus isolate 36 after 24 hrs by Etest; conditions: isolate 36, 24 h
Method in brief: (§2)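 Posaconazole Etest strips on RPMI 1640 agar with 2% glucose, pH 7.0, run per the strip maker's instructions. Incubated at 35°C. MIC read at 24 h and at 48 h, matching the time in each line.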

[3] = tested on: Aspergillus fumigatus; assay: Antimicrobial activity against Aspergillus fumigatus isolate 21 after 24 hrs by Etest; conditions: isolate 21, 24 h
Method in brief: (§3)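 Etest strips on RPMI 1640 agar with 2% glucose, pH 7.0, run per manufacturer's instructions. Incubated at 35°C; MIC read at 24 h.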

[4] = tested on: Aspergillus fumigatus; assay: Antimicrobial activity against Aspergillus fumigatus isolate 38 after 24 hrs by Etest; conditions: isolate 38, 24 h; method in brief: as §2
[5] = tested on: Aspergillus fumigatus; assay: Antimicrobial activity against Aspergillus fumigatus isolate 43 after 24 hrs by Etest; conditions: isolate 43, 24 h; method in brief: as §2
[6] = tested on: Aspergillus fumigatus; assay: Antimicrobial activity against Aspergillus fumigatus isolate 50 after 24 hrs by Etest; conditions: isolate 50, 24 h
[7] = tested on: Aspergillus fumigatus; assay: Antimicrobial activity against Aspergillus fumigatus isolate 26 after 48 hrs by Etest; conditions: isolate 26, 48 h
Method in brief: (§4)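 Etest strips on RPMI 1640 agar with 2% glucose, pH 7.0, run per manufacturer's instructions. Incubated at 35°C; MIC read at 48 h.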

[8] = tested on: Aspergillus fumigatus; assay: Antimicrobial activity against Aspergillus fumigatus isolate 20 after 48 hrs by Etest; conditions: isolate 20, 48 h
Method in brief: (§5)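 Posaconazole Etest strips placed on RPMI 1640 agar with 2% glucose, pH 7.0, and run per the strip maker's instructions. Incubation at 35°C, with the MIC read at 24 h and at 48 h.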

[9] = tested on: Aspergillus fumigatus; assay: Antimicrobial activity against Aspergillus fumigatus isolate 11 by oxygen consumption method
Method in brief: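 Conidial suspension in RPMI 1640 broth with posaconazole at 0.25 and 2 μg/ml. Tubes agitated 12 h at 37°C in a biological oxygen monitor. Available oxygen was monitored continuously, and the MIC was assigned from the oxygen quantification.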

[10] = tested on: Aspergillus fumigatus; assay: Antimicrobial activity against Aspergillus fumigatus isolate 28 by CLSI M38-A2 broth microdilution method; method in brief: as §1
[11] = tested on: Aspergillus fumigatus; assay: Antimicrobial activity against Aspergillus fumigatus isolate 30 by CLSI M38-A2 broth microdilution method; method in brief: as §1
[12] = tested on: Aspergillus fumigatus; assay: Antimicrobial activity against Aspergillus fumigatus isolate 33 by oxygen consumption method
Method in brief: (§6)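 Conidial suspension in RPMI 1640 broth, tested at two posaconazole levels (0.25 and 2 μg/ml). Agitated for 12 h at 37°C in a biological oxygen monitor. MIC derived from continuous monitoring and quantification of the available oxygen.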

[13] = tested on: Aspergillus fumigatus; assay: Antimicrobial activity against Aspergillus fumigatus isolate 48 after 24 hrs by Etest; conditions: isolate 48, 24 h
[14] = tested on: Aspergillus fumigatus; assay: Antimicrobial activity against Aspergillus fumigatus isolate 48 by oxygen consumption method
[15] = tested on: Aspergillus fumigatus; assay: Antimicrobial activity against Aspergillus fumigatus isolate 6 after 48 hrs by Etest; conditions: isolate 6, 48 h
[16] = tested on: Aspergillus fumigatus; assay: Antimicrobial activity against Aspergillus fumigatus isolate 34 by CLSI M38-A2 broth microdilution method
Method in brief: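 CLSI M38-A2 broth microdilution with posaconazole. MIC taken as the lowest concentration with no visible growth at 48 h. C. parapsilosis ATCC 22019 and C. krusei ATCC 6258 were included as QC strains in every run.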

[17] = tested on: Aspergillus fumigatus; assay: Antimicrobial activity against Aspergillus fumigatus isolate 24 by oxygen consumption method
Method in brief: (§7)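 Conidial suspension in RPMI 1640 broth, 1.5 ml, with two drug concentrations (0.25 and 2 μg/ml). Tubes agitated 12 h at 37°C in a biological oxygen monitor. Available oxygen monitored continuously and quantified to assign the MIC.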

[18] = tested on: Aspergillus fumigatus; assay: Antimicrobial activity against Aspergillus fumigatus isolate 35 after 48 hrs by Etest; conditions: isolate 35, 48 h; method in brief: as §2
[19] = tested on: Aspergillus fumigatus; assay: Antimicrobial activity against Aspergillus fumigatus isolate 1 after 48 hrs by Etest; conditions: isolate 1, 48 h; method in brief: as §5
[20] = tested on: Aspergillus fumigatus; assay: Antimicrobial activity against Aspergillus fumigatus isolate 44 by CLSI M38-A2 broth microdilution method
[21] = tested on: Aspergillus fumigatus; assay: Antimicrobial activity against Aspergillus fumigatus isolate 41 by oxygen consumption method; method in brief: as §6
[22] = tested on: Aspergillus fumigatus; assay: Antimicrobial activity against Aspergillus fumigatus isolate 24 after 48 hrs by Etest; conditions: isolate 24, 48 h; method in brief: as §4
[23] = tested on: Aspergillus fumigatus; assay: Antimicrobial activity against Aspergillus fumigatus isolate 15 after 24 hrs by Etest; conditions: isolate 15, 24 h; method in brief: as §5
[24] = tested on: Aspergillus fumigatus; assay: Antimicrobial activity against Aspergillus fumigatus isolate 43 by oxygen consumption method
[25] = tested on: Aspergillus fumigatus; assay: Antimicrobial activity against Aspergillus fumigatus isolate 12 by CLSI M38-A2 broth microdilution method
Method in brief: (§8)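 Posaconazole broth microdilution follows CLSI M38-A2. The MIC is the lowest concentration with no visible growth at 48 h. Candida parapsilosis ATCC 22019 and Candida krusei ATCC 6258 were included as QC strains in every run.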

[26] = tested on: Aspergillus fumigatus; assay: Antimicrobial activity against Aspergillus fumigatus isolate 44 after 48 hrs by Etest; conditions: isolate 44, 48 h
[27] = tested on: Aspergillus fumigatus; assay: Antimicrobial activity against Aspergillus fumigatus isolate 35 after 24 hrs by Etest; conditions: isolate 35, 24 h; method in brief: as §2
[28] = tested on: Aspergillus fumigatus; assay: Antimicrobial activity against Aspergillus fumigatus isolate 1 after 24 hrs by Etest; conditions: isolate 1, 24 h; method in brief: as §5
[29] = tested on: Aspergillus fumigatus; assay: Antimicrobial activity against Aspergillus fumigatus isolate 44 after 24 hrs by Etest; conditions: isolate 44, 24 h
[30] = tested on: Aspergillus fumigatus; assay: Antimicrobial activity against Aspergillus fumigatus isolate 37 by oxygen consumption method; method in brief: as §6
[31] = tested on: Aspergillus fumigatus; assay: Antimicrobial activity against Aspergillus fumigatus isolate 18 after 24 hrs by Etest; conditions: isolate 18, 24 h; method in brief: as §5
[32] = tested on: Aspergillus fumigatus; assay: Antimicrobial activity against Aspergillus fumigatus isolate 49 after 48 hrs by Etest; conditions: isolate 49, 48 h
[33] = tested on: Aspergillus fumigatus; assay: Antimicrobial activity against Aspergillus fumigatus isolate 16 by CLSI M38-A2 broth microdilution method; method in brief: as §8
[34] = tested on: Aspergillus fumigatus; assay: Antimicrobial activity against Aspergillus fumigatus isolate 7 after 24 hrs by Etest; conditions: isolate 7, 24 h
[35] = tested on: Aspergillus fumigatus; assay: Antimicrobial activity against Aspergillus fumigatus isolate 6 by CLSI M38-A2 broth microdilution method
[36] = tested on: Aspergillus fumigatus; assay: Antimicrobial activity against Aspergillus fumigatus isolate 42 by oxygen consumption method; method in brief: as §6
[37] = tested on: Aspergillus fumigatus; assay: Antimicrobial activity against Aspergillus fumigatus isolate 24 after 24 hrs by Etest; conditions: isolate 24, 24 h; method in brief: as §3
[38] = tested on: Aspergillus fumigatus; assay: Antimicrobial activity against Aspergillus fumigatus isolate 7 by CLSI M38-A2 broth microdilution method
[39] = tested on: Aspergillus fumigatus; assay: Antimicrobial activity against Aspergillus fumigatus isolate 31 after 24 hrs by Etest; conditions: isolate 31, 24 h; method in brief: as §3
[40] = tested on: Aspergillus fumigatus; assay: Antimicrobial activity against Aspergillus fumigatus isolate 29 by oxygen consumption method; method in brief: as §7
[41] = tested on: Aspergillus fumigatus; assay: Antimicrobial activity against Aspergillus fumigatus isolate 4 after 48 hrs by Etest; conditions: isolate 4, 48 h; method in brief: as §2
[42] = tested on: Aspergillus fumigatus; assay: Antimicrobial activity against Aspergillus fumigatus isolate 47 by oxygen consumption method
[43] = tested on: Aspergillus fumigatus; assay: Antimicrobial activity against Aspergillus fumigatus isolate 32 after 24 hrs by Etest; conditions: isolate 32, 24 h; method in brief: as §2
[44] = tested on: Aspergillus fumigatus; assay: Antimicrobial activity against Aspergillus fumigatus isolate 30 after 48 hrs by Etest; conditions: isolate 30, 48 h; method in brief: as §4

## CC[C@@H]([C@H](C)O)n1ncn(-c2ccc(N3CCN(c4ccc(OC[C@@H]5CO[C@@](Cn6cncn6)(c6ccc(F)cc6F)C5)cc4)CC3)cc2)c1=O [POSACONAZOLE]
[1]
  MIC: 0.125 µg/mL (≈ 0.178 µM)
[2]
  MIC: 0.06 µg/mL (≈ 0.0856 µM)
[3]
  MIC: 0.25 µg/mL (≈ 0.357 µM)
[4]
  MIC: 0.06 µg/mL (≈ 0.0856 µM)
[5]
  MIC: ≤ 0.03 µg/mL
[6]
  MIC: 0.25 µg/mL (≈ 0.357 µM)
[7]
  MIC: 0.25 µg/mL (≈ 0.357 µM)
[8]
  MIC: 0.25 µg/mL (≈ 0.357 µM)
[9]
  MIC: ≤ 0.25 µg/mL
[10]
  MIC: 0.25 µg/mL (≈ 0.357 µM)
[11]
  MIC: 0.125 µg/mL (≈ 0.178 µM)
[12]
  MIC: ≥ 0.5 µg/mL
[13]
  MIC: ≤ 0.03 µg/mL
[14]
  MIC: ≤ 0.25 µg/mL
[15]
  MIC: 4 µg/mL (≈ 5.71 µM)
[16]
  MIC: 0.125 µg/mL (≈ 0.178 µM)
[17]
  MIC: ≤ 0.25 µg/mL
[18]
  MIC: 0.25 µg/mL (≈ 0.357 µM)
[19]
  MIC: 8 µg/mL (≈ 11.4 µM)
[20]
  MIC: 0.06 µg/mL (≈ 0.0856 µM)
[21]
  MIC: ≤ 0.25 µg/mL
[22]
  MIC: 0.125 µg/mL (≈ 0.178 µM)
[23]
  MIC: 0.06 µg/mL (≈ 0.0856 µM)
[24]
  MIC: ≤ 0.25 µg/mL
[25]
  MIC: 0.125 µg/mL (≈ 0.178 µM)
[26]
  MIC: 0.06 µg/mL (≈ 0.0856 µM)
[27]
  MIC: 0.25 µg/mL (≈ 0.357 µM)
[28]
  MIC: 8 µg/mL (≈ 11.4 µM)
[29]
  MIC: ≤ 0.03 µg/mL
[30]
  MIC: ≤ 0.25 µg/mL
[31]
  MIC: 0.125 µg/mL (≈ 0.178 µM)
[32]
  MIC: 0.5 µg/mL (≈ 0.713 µM)
[33]
  MIC: 0.125 µg/mL (≈ 0.178 µM)
[34]
  MIC: 0.25 µg/mL (≈ 0.357 µM)
[35]
  MIC: 0.125 µg/mL (≈ 0.178 µM)
[36]
  MIC: ≤ 0.25 µg/mL
[37]
  MIC: 0.125 µg/mL (≈ 0.178 µM)
[38]
  MIC: 0.25 µg/mL (≈ 0.357 µM)
[39]
  MIC: 0.06 µg/mL (≈ 0.0856 µM)
[40]
  MIC: ≤ 0.25 µg/mL
[41]
  MIC: 0.25 µg/mL (≈ 0.357 µM)
[42]
  MIC: ≤ 0.25 µg/mL
[43]
  MIC: 0.25 µg/mL (≈ 0.357 µM)
[44]
  MIC: 0.5 µg/mL (≈ 0.713 µM)
